Activity calls are given as the source filed them. The rule behind the calls is not given here.
What was measured:
[1] = Binding affinity to Mg2+ at 3 x 10^-5 M to 8 x 10^-5 M by UV-Vis spectrophotometric method
Summary of the method: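 UV-vis spectrophotometric titration of the compound in absolute ethanol with MgCl2, read in a quartz cuvette with a 1 cm path. MgCl2 was diluted in absolute ethanol to 13 stock solutions spanning 4 10–5 to 0.2 M (stock concentrations). Spectra were recorded across increasing Mg2+ levels, and isosbestic points were used to judge complexation equilibria. Each experiment was done in triplicate.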

[2] = target: Human immunodeficiency virus type 1 reverse transcriptase (Human immunodeficiency virus 1, UniProt Q72547); assay: Inhibition of HIV1 reverse transcriptase RNase H activity using 18-nucleotide 3'-fluorescein-labeled RNA/5'-[…]-labeled DNA hybrid as substrate after 1 hr by fluorescence assay
Summary of the method: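 Polymerase-independent RNase H assay with 20 ng wild-type RT in 50 mM Tris-HCl pH 7.8, 6 mM MgCl2, 1 mM DTT and 80 mM KCl. Substrate was 0.25 μM RNA/DNA hybrid with a fluorescein-labelled RNA and a dabcyl-labelled DNA. Inhibitor was diluted in water over increasing concentrations. Incubation 1 h at 37 °C, stopped with EDTA, read at 490/528 nm. IC50 was averaged over three independent experiments.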

[3] = target: Human immunodeficiency virus type 1 reverse transcriptase (Human immunodeficiency virus 1) (UniProt Q72547); assay: Inhibition of HIV1 reverse transcriptase RNase H activity using 18-nucleotide 3'-fluorescein-labeled RNA/5'-[…]-labeled DNA hybrid as substrate assessed as remaining activity at 100 uM after 1 hr by fluorescence assay relative to control
Summary of the method: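 Wild-type RT (20 ng) RNase H reaction in Tris-HCl pH 7.8 buffer with 6 mM MgCl2, 1 mM DTT and 80 mM KCl. Substrate was 0.25 μM fluorescein/dabcyl RNA/DNA hybrid, with compound at 100 μM. Incubation 1 h at 37 °C, EDTA stop, fluorescence at 490/528 nm. Activity is given as percentage of control.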

[4] = target: Human immunodeficiency virus type 1 reverse transcriptase (Human immunodeficiency virus 1, UniProt Q72547, N474A); assay: Inhibition of HIV1 group M subtype B reverse transcriptase p66 N474A mutant RNase H activity using 18-nucleotide 3'-fluorescein-labeled RNA/5'-[…]-labeled DNA hybrid as substrate after 1 hr by fluorescence assay; design: species or system HIV-1 group M
Summary of the method: (§1)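 Mutations were introduced into the p66 subunit of subtype B RT. Enzyme amounts were set within the linear range: R448A 37.5 ng, N474A 62.5 ng, A502F 100 ng, R557A 75 ng. Buffer was 50 mM Tris-HCl pH 7.8, 6 mM MgCl2, 1 mM DTT, 80 mM KCl, with 0.25 μM fluorescein/dabcyl hybrid and water-diluted inhibitor. Incubation 1 h at 37 °C, EDTA stop, read at 490/528 nm.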

[5] = Selectivity ratio of IC50 for HIV1 group M subtype B reverse transcriptase p66 N474A mutant RNase H activity to IC50 for HIV1 reverse transcriptase RNase H activity
[6] = Selectivity ratio of IC50 for HIV1 group M subtype B reverse transcriptase p66 R448A mutant RNase H activity to IC50 for HIV1 reverse transcriptase RNase H activity
[7] = target: Human immunodeficiency virus type 1 reverse transcriptase (Human immunodeficiency virus 1, UniProt Q72547, R557A); assay: Inhibition of HIV1 group M subtype B reverse transcriptase p66 R557A mutant RNase H activity using 18-nucleotide 3'-fluorescein-labeled RNA/5'-[…]-labeled DNA hybrid as substrate after 1 hr by fluorescence assay; design: species or system HIV-1 group M; summary of the method: as §1
[8] = Selectivity ratio of IC50 for HIV1 group M subtype B reverse transcriptase p66 A502F mutant RNase H activity to IC50 for HIV1 reverse transcriptase RNase H activity
[9] = target: Human immunodeficiency virus type 1 reverse transcriptase (Human immunodeficiency virus 1, UniProt Q72547, A502F); assay: Inhibition of HIV1 group M subtype B reverse transcriptase p66 A502F mutant RNase H activity using 18-nucleotide 3'-fluorescein-labeled RNA/5'-[…]-labeled DNA hybrid as substrate after 1 hr by fluorescence assay; design: species or system HIV-1 group M; summary of the method: as §1
[10] = target: Human immunodeficiency virus type 1 reverse transcriptase (Human immunodeficiency virus 1, UniProt Q72547, R448A); assay: Inhibition of HIV1 group M subtype B reverse transcriptase p66 R448A mutant RNase H activity using 18-nucleotide 3'-fluorescein-labeled RNA/5'-[…]-labeled DNA hybrid as substrate after 1 hr by fluorescence assay; design: species or system HIV-1 group M; summary of the method: as §1
[11] = Selectivity ratio of IC50 for HIV1 group M subtype B reverse transcriptase p66 R557A mutant RNase H activity to IC50 for HIV1 reverse transcriptase RNase H activity
[12] = test system: Human immunodeficiency virus 1; assay: Antiviral activity against HIV1 assessed as inhibition of viral replication at 40 uM by cell-based assay; type: functional, organism-based
[13] = (§2) Binding affinity to Mg2+ assessed as hyperchromic effect at 3 x 10^-5 M to 8 x 10^-5 M by UV-Vis spectrophotometric method
Summary of the method: (§3)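 UV-vis titration with MgCl2 in a 1 cm quartz cuvette. MgCl2 was diluted in absolute ethanol to 13 stock solutions spanning 4 10–5 to 0.2 M. Spectra were followed for absorbance changes and isosbestic points. Each experiment was done in triplicate.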

[14] = as §2; summary of the method: as §3; remark: listed apart in the source

Row | Structure (SMILES) | IC50 [2] [µM] | Activity [3] [%] | further results
1 | Cc1cc(/C=C2\SC(N)=NC2=O)c(C)n1-c1ccc(F)cc1 | 12.3 |  | Activity [1]: inactive
2 | Cc1cc(/C=C2\SC(=N)NC2=O)c(C)n1-c1ccc(Cl)cc1 | 16.1 |  | Activity [1]: inactive
3 | CC(=O)c1cc2c(cc1NC(=O)CCC(=O)O)OCO2 | > 100 | 89.5 | 
4 | C[S+]([O-])CCC(NS(=O)(=O)c1ccccc1)C(=O)O (configuration not stated) | > 100 | 86 | 
5 | O=C1NC(=O)/C(=C/c2ccc(Cl)c(Cl)c2)S1 | > 100 | 80.5 | 
6 | Cc1nc(N)sc1C(=O)N/N=C\c1ccc(O)c([N+](=O)[O-])c1 | > 100 | 55 | 
7 | NC(=O)N(CCC(=O)O)c1ccc(Br)cc1 | > 100 | 84.5 | 
8 | Cc1ccc(C2NC(=O)C(O)=C2C(=O)c2cccs2)cc1 (configuration not stated) | > 100 | 81.8 | 
9 | CCOc1ccc(/C=C2\NC(=O)NC2=O)c(Cl)c1OC | 84.2 |  | 
10 | CCCCC(CC)CN1C(=O)C(O)=C(C(C)=O)C1c1ccco1 (configuration not stated) | > 100 | 77.5 | 
11 | COC(=O)c1c(-c2cccs2)csc1NC(=O)C1CC=CCC1C(=O)O (configuration not stated) | > 100 | 93 | 
12 | O=C(O)C1Sc2[nH]c(=O)sc2C2c3ccccc3OC(=O)C12 (configuration not stated) | > 100 | 80 | 
13 | CC(C)c1ccc(O)c(=O)c(O)c1 [BETA-THUJAPLICINOL] |  |  | IC50 [4]: 0.1 µM; Ratio IC50 [5]: 0.5; Ratio IC50 [6]: 0.7; IC50 [7]: 0.21 µM; Ratio IC50 [8]: 0.85; IC50 [9]: 0.17 µM; IC50 [10]: 0.14 µM; Ratio IC50 [11]: 1.05
14 | CCCc1cc2c(cc1/C=C1\NC(=O)NC1=O)OCO2 | 91.6 |  | 
15 | O=C(CSc1nc2ccccc2o1)Nc1ncn[nH]1 | > 100 | 82.7 | 
16 | O=C(N/N=C\c1cc([N+](=O)[O-])c(O)cc1O)c1ccccc1O | 49.9 |  | 
17 | Cc1cccc(OCC(=O)NC(Cc2ccccc2)C(=O)O)c1 (configuration not stated) | > 100 | 87.2 | 
18 | Cc1ccc(C2CC2C(=O)NN)cc1 (configuration not stated) | > 100 | 83.5 | 
19 | COc1cc(/C=N/NC(=O)COc2cccc(C)c2)c(O)c([N+](=O)[O-])c1 | > 100 | 59.4 | 
20 | O=C(O)COc1ccc(/C=C2\NC(=O)NC2=O)cc1I | > 100 | 67.5 | 
21 | COc1ccccc1NC(=O)C1CCCCC1(C)C(=O)O (configuration not stated) | 61.2 |  | 
22 | COc1cccc(/C=C2\NC(=O)NC2=O)c1-c1ccc(OC(=O)Nc2ccccc2)cc1 | 28.1 |  | 
23 | COc1cc(N2CCCC2)c(OC)cc1/C=C1/NC(=O)NC1=O | 9.35 |  | Activity [1]: Active; inhibition [12]: inactive; IC50 [4]: > 300 µM; Ratio IC50 [5]: > 32; Ratio IC50 [6]: 1.2; IC50 [7]: 20.5 µM; Ratio IC50 [8]: 3.5; IC50 [9]: 32.5 µM; IC50 [10]: 11 µM; Ratio IC50 [11]: 2.2

Row | Structure (SMILES) | IC50 [2] [µM] | Activity [3] [%] | further results
24 | CSCCC(NS(=O)(=O)c1ccc2c(c1)NC(=O)C(C)O2)C(=O)O (configuration not stated) | > 100 | 80.2 | 
25 | O=C1Nc2ccccc2/C1=N\NC(=O)c1ccc(O)cc1O | 36.4 |  | 
26 | COc1ccccc1/C=C/CN1CCNC(=O)C1CC(=O)O (configuration not stated) | > 100 | 83.7 | 
27 | O=C(O)CCCC(=O)NC1CCCCCCC1 | > 100 | 76.3 | 
28 | CCOc1cccc(/C=C2\SC(=O)NC2=O)c1O | > 100 | 60 | 
29 | CCOc1cc(/C=C2\SC(=S)N(c3ccccc3)C2=O)cc([N+](=O)[O-])c1O | 12.8 |  | Activity [1]: Active; inhibition [12]: inactive; IC50 [4]: 146 µM; Ratio IC50 [5]: 11.4; Ratio IC50 [6]: 0.9; Activity [13]: Active; IC50 [7]: 18.6 µM; Ratio IC50 [8]: 2.1; IC50 [9]: 26.3 µM; IC50 [10]: 11.3 µM; Ratio IC50 [11]: 1.5; Activity [14]: Active
30 | CCOc1ccc(/C=C2\SC(=O)NC2=O)cc1OCc1ccc(Cl)c(Cl)c1 | 5.17 |  | Activity [1]: inactive; inhibition [12]: inactive; IC50 [4]: > 300 µM; Ratio IC50 [5]: > 59; Ratio IC50 [6]: 1.4; IC50 [7]: 12.5 µM; Ratio IC50 [8]: 5.3; IC50 [9]: 26.7 µM; IC50 [10]: 7.01 µM; Ratio IC50 [11]: 2.5
31 | CC(Oc1ccc(C(C)(C)C)cc1)C(=O)NN (configuration not stated) | > 100 | 70.4 | 
32 | O=C(OCCOCn1cc(Br)c(=O)[nH]c1=O)c1ccccc1 | > 100 | 69.1 | 
33 | O=C(O)CC1CSc2ccccc2NC1=O (configuration not stated) | > 100 | 76.5 | 
34 | Cc1cc(/C=C2\NC(=O)NC2=O)c(C)n1-c1ccc(OCc2ccc(Cl)cc2Cl)cc1 | 8.73 |  | Activity [1]: inactive
35 | CCOC(=O)C12CC(OC3CCCCC3)C1(c1ccccc1)NC(=O)C2=O (configuration not stated) | > 100 | 80.4 | 
36 | COc1cc(NC(=O)C2CC(=O)N=C(N)S2)cc(OC)c1 (configuration not stated) | > 100 | 74.5 | 
37 | CCc1nnc(NC(=O)C(=O)NCCOC(=O)c2ccccc2)s1 | > 100 | 77.9 | 
38 | CCN1C(=O)/C(=C/c2ccc(O)c([N+](=O)[O-])c2)SC1=S | > 100 | 65.5 | 
39 | NNC(=O)C12CC3CC(C1)CC(n1cnc(Cl)n1)(C3)C2 | > 100 | 73.4 | 
40 | NNC(=O)c1cccc(Cn2cc(Br)c([N+](=O)[O-])n2)c1 | > 100 | 94.6 | 
41 | Cc1cc(/C=C2\NC(=O)NC2=O)cc(C)c1OCc1cccc([N+](=O)[O-])c1 | 17.8 |  | 
42 | CCC(C)Oc1ccc(/C=C2\NC(=O)NC2=O)cc1 (configuration not stated) | 52.8 |  | 
43 | CC1=C(C(=O)O)N2C(=O)C(NC(=O)c3ccn(C)n3)C2SC1 (configuration not stated) | > 100 | 80 | 
44 | CCOc1cc(/C=C2\NC(=O)NC2=O)c(Cl)cc1OC | > 100 | 70 | 
45 | CCCOC(=O)CNc1n[nH]c(=O)[nH]c1=O | > 100 | 89.1 | 
